Assay [1] has as its target T1, EphA4 (Mus musculus, UniProt Q03137). The assay can be described thus: EphA4 AP binding to immobilized KYL peptide. Particulars: for inhibition at 10 µM: read-out: (% Inhib.) EphA4 KYL; for (% Inhib.) EphA4 KYL: screen, compounds at 10 μM. The method in brief:
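Biotinylated KYL peptide (biotin on the lysine of a C-terminal GSGSK linker) was captured on streptavidin-coated wells, with coating in borate buffer pH 8.7. Test compound (10 μM in 1% DMSO for screening; varied concentrations for confirmation) was added with ~0.35 nM mouse EphA4 ectodomain–AP from NIH3T3 supernatant in TBST. Bound AP was read at 405 nm with 1 mg/ml p-nitrophenylphosphate in SEAP buffer pH 9.8, minus AP-only background. Percent inhibition was taken relative to no-compound wells.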

Assay [2] addresses T1, EphA4. The assay can be described thus: ELISA, ephrin-A5 AP binding to immobilized EphA4 Fc. The method in brief:
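Mouse EphA4 Fc was captured at 1 μg/ml on protein A wells. Ephrin-A5 AP (~0.01 nM for IC50) from HEK293 supernatant was added with test compound for 2 h in TBST and read with p-nitrophenylphosphate, minus Fc-only background. For reversibility, compound was incubated 2 h, washed 30 min, then ephrin-A5 AP added for 1 h. For mode of inhibition, ephrin-A5 AP was titrated per compound concentration and fitted one-site; Ki came from KD/Bmax versus inhibitor regression.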
For orientation: In an ELISA, binding on a coated surface is turned into a signal by an enzyme label.

For assay [3], the target named is EphA2 (Mus musculus, UniProt Q03145). Description: ELISA, ephrin-A5 AP binding to immobilized EphA2 Fc. To be noted: read-out: IC50 ± SE EphA2 ephrin-A5.
Sequence of EphA2 (Mus musculus, UniProt Q03145) (Q03145 26-538): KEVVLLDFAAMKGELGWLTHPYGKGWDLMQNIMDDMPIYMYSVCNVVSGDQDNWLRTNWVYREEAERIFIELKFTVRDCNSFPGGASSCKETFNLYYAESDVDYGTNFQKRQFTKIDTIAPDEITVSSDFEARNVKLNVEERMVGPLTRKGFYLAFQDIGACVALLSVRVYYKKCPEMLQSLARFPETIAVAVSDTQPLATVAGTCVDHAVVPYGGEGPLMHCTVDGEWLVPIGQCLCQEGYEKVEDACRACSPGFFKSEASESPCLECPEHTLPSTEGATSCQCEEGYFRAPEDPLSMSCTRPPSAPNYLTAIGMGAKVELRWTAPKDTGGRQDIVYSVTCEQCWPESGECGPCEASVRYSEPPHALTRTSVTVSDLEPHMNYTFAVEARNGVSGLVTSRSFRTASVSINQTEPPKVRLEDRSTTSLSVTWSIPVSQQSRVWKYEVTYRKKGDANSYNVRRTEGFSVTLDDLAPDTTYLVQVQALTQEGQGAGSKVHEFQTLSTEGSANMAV
In assay [4] the target is T2, EphB4 (Mus musculus, UniProt P54761).
T2 sequence (P54761 16-539): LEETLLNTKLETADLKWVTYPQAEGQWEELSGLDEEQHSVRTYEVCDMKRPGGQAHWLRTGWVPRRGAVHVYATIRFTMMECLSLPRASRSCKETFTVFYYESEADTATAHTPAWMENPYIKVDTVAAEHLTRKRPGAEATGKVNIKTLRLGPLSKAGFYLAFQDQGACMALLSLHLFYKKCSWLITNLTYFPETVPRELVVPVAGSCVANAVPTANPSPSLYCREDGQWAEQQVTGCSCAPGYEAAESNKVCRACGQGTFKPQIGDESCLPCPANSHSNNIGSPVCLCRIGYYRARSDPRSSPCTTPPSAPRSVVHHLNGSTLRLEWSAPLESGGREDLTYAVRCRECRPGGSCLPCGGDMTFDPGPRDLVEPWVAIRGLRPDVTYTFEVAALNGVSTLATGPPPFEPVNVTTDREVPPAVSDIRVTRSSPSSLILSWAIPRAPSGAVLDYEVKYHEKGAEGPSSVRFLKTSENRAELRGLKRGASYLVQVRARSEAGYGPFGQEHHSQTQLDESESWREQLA
Description: ELISA, ephrin-B2 AP binding to immobilized EphB4 Fc. To be noted: for IC50: read-out: IC50 ± SE EphB4 ephrin-B2.

Assay [5] has as its system EphB6. Description: ELISA, ephrin-B2 AP binding to immobilized EphB6 Fc. To be noted: at 100 μM. The method in brief: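 Eph receptor Fc fusions were immobilized at 1 μg/ml in TBST on protein A-coated wells. Diluted ephrin AP fusion supernatant from transiently transfected HEK293 cells was added for 2 h with or without test compound; for IC50 it was at approximately 0.01 nM. Bound AP was read with p-nitrophenylphosphate, minus Fc-only background. IC50 came from a variable-slope log(inhibitor)–response fit, bottom constrained to 0.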

Assay [6] concerns Eph receptors. Description: ELISA, ephrin binding to panel of EphA and EphB receptors. Particulars: at 100 μM.
Assay [7] addresses EphA2 (Homo sapiens, UniProt P29317). Description: Ephrin-A1 Fc-induced EphA2 phosphorylation in HUVECs. Particulars: at 50 μM. Type of assay: cell-based. A digest of the protocol: (§1)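 HUVECs were serum-starved 1–2 h and preincubated 15 min with 50 μM test compound (DMSO ≤0.4% final). They were then stimulated 20 min with 0.25 μg/mL ephrin-A1 Fc plus 1.5 μg/mL ephrin-B2 Fc (preclustered with 3-fold anti-Fc), or Fc, with compound present. Lysates were made in modified RIPA with NaF and pervanadate. EphA2 (1 μg antibody) and EphB4 (20 μg antibody) immunoprecipitates were immunoblotted for phosphotyrosine; lysates were probed for receptors and β-actin.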

The target in assay [8] is T3, EphB4 (Homo sapiens, UniProt P54760).
T3 sequence (P54760 16-987): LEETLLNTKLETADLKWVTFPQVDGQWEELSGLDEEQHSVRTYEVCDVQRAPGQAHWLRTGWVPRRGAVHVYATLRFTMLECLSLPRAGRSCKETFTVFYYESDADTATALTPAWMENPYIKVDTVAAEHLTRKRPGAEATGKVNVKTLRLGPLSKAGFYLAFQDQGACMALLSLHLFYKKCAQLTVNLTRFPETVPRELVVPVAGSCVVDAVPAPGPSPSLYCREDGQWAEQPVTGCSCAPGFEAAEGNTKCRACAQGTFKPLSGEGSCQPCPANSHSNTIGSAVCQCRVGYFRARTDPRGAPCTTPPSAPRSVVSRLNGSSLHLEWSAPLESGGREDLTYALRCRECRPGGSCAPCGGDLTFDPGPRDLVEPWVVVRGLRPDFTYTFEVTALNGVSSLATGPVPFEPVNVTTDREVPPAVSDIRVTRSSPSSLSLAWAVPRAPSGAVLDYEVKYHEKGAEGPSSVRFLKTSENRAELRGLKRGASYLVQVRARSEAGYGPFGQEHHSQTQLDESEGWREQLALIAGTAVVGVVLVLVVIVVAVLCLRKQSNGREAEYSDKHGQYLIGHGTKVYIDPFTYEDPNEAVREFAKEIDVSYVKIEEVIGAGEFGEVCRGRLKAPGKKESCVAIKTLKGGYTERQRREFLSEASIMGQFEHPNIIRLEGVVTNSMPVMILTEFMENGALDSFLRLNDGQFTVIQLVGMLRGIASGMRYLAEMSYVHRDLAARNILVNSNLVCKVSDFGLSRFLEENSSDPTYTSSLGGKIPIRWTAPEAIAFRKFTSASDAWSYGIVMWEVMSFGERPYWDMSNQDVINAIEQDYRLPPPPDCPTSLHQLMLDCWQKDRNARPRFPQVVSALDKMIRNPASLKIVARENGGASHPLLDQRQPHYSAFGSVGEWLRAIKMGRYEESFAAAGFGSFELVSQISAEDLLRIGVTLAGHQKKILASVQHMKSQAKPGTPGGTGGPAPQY
The assay can be described thus: Ephrin-B2 Fc-induced EphB4 phosphorylation in HUVECs. Type of assay: cell-based. To be noted: at 50 μM. A digest of the protocol: as §1

Assay [9] deals with HUVECs. The assay can be described thus: Capillary-like tube formation assay, HUVECs on Matrigel. To be noted: at 10 μM, 18 hours. The assay is classed as cell-based, human. A digest of the protocol: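 HUVECs (2.3 × 10⁴) were seeded on Matrigel-precoated wells in complete HUVEC medium containing test compound or DMSO control and grown for 18 h. Polygons were counted from phase-contrast images, 2–4 pictures from each of 3–6 wells. Counts were compared with DMSO-only wells by one-way ANOVA with Dunnett's post-hoc test.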

The mark [10] stands for this setting: read-out: IC50 ± SE EphA4 ephrin-A5.

As a reminder, the IC50 is the concentration that inhibits the measured activity by half.

Some results are limits rather than exact numbers.

T1 sequence (Q03137 20-547 limits assumed): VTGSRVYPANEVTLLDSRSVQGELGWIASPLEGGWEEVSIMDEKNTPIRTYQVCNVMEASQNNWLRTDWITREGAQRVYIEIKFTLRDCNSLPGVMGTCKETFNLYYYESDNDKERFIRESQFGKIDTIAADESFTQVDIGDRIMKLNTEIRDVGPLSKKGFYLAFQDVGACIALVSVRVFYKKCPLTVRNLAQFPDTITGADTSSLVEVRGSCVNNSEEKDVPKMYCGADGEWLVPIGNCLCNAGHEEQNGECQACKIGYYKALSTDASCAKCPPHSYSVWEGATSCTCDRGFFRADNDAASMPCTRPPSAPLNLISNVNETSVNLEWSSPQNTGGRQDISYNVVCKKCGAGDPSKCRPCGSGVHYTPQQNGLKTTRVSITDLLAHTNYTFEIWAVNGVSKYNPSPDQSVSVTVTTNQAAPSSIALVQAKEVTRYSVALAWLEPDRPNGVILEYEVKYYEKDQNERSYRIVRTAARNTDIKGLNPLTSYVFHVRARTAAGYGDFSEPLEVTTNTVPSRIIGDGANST
Sequence of EphA2 (Homo sapiens, UniProt P29317) (P29317 24-976): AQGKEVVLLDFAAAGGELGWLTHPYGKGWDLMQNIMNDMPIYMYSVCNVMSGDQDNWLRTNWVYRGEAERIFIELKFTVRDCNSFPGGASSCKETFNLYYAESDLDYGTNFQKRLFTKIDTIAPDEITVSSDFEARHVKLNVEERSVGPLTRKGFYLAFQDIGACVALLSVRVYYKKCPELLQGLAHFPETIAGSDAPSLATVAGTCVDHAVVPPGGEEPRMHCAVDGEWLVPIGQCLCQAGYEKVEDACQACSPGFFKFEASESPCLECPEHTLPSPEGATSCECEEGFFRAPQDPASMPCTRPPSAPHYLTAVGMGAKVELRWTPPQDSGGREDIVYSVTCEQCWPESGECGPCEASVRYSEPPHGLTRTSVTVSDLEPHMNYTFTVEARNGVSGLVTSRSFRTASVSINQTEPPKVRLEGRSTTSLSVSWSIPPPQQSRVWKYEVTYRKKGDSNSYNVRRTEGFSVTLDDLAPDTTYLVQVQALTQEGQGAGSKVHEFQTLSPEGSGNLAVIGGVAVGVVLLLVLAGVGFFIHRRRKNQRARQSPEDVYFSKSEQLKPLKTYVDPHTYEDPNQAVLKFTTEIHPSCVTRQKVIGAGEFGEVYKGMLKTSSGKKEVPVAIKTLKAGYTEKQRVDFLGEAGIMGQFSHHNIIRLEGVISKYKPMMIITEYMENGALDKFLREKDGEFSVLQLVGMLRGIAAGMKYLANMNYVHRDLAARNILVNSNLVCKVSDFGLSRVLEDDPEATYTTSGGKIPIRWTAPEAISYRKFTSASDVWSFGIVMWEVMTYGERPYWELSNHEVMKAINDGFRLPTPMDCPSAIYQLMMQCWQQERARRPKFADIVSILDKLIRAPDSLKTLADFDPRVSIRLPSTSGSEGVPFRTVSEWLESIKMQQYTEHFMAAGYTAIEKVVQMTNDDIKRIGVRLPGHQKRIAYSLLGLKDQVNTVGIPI

As to `O=C(O[C@@H]1Cc2c(O)cc(O)cc2O[C@@H]1c1cc(O)c(O)c(O)c1-c1c([C@H]2Oc3cc(O)cc(O)c3C[C@H]2O)cc(O)c(O)c1O)c1cc(O)c(O)c(O)c1` [2′,2′-bisepigallocatechin monogallate], in assay [1], the inhibition at 10 µM turned out to be 80%.
As to `O=C(O[C@@H]1Cc2c(O)cc(O)cc2O[C@@H]1c1cc(O)c(O)c(O)c1-c1c([C@H]2Oc3cc(O)cc(O)c3C[C@H]2OC(=O)c2cc(O)c(O)c(O)c2)cc(O)c(O)c1O)c1cc(O)c(O)c(O)c1` [2′,2‴-bisepigallocatechin digallate], the “(% Inhib.) EphA4 KYL” value in assay [1] worked out at 76%.
Turning to `O=C(O[C@@H]1Cc2c(O)cc(O)cc2O[C@@H]1c1ccc(O)c(O)c1)c1cc(O)c(O)c(O)c1` [epicatechin-3-monogallate, epicatechin-3-gallate], the IC50 was 50 ± 6 µM in assay [1] (read-out: IC50 ± SE EphA4 KYL), above 200 µM in [2] (setting [10]), above 200 µM in assay [3] and above 200 µM in [4]. Further, the “(% Inhib.) EphA4 KYL” value in assay [1] was below 40%.
Turning to `Oc1cc(O)c2c(c1)O[C@H](c1ccc(O)c(O)c1)[C@H](O)C2` [epicatechin], in assay [1], the IC50 came to 190 ± 1.5 µM and the inhibition at 10 µM was below 40%. In assay [2], this molecule displayed an IC50 above 200 µM.
With `Oc1cc(O)c2c(c1)O[C@H](c1cc(O)c(O)c(O)c1)[C@H](O)C2` [epigallotechin, epigallocatechin], in assay [1], the IC50 came out at 44 ± 13 µM and the inhibition at 10 µM is below 40%. In addition, in assay [2], the IC50 is above 200 µM.
`O=C(O)c1cc(O)c(=O)c2c(O)c(O)cc([C@H]3Oc4cc(O)cc(O)c4C[C@H]3O)c2c1` [epitheaflavic acid]: the “(% Inhib.) EphA4 KYL” value in assay [1] is on record as “less than 40%”.
As to `O=C(O)c1cc(O)c(=O)c2c(O)c(O)cc([C@H]3Oc4cc(O)cc(O)c4C[C@@H]3O)c2c1` [theaflavic acid], in [1], the “(% Inhib.) EphA4 KYL” value is on record as “less than 40%”.
Turning to `O=c1c(O)cc([C@H]2Oc3cc(O)cc(O)c3C[C@H]2O)cc2c([C@H]3Oc4cc(O)cc(O)c4C[C@H]3O)cc(O)c(O)c12` [theaflavin], the inhibition at 10 µM in assay [1] is below 40%.
In the case of epigallocatechin-3-gallate [EGCG], the IC50 in [1] (read-out: IC50 ± SE EphA4 KYL) is 15 ± 1.8 µM; in assay [2] (setting [10]), above 200 µM; in assay [3] it was above 200 µM; in [4], above 200 µM. Further, in assay [1], the “(% Inhib.) EphA4 KYL” value is on record as below 40%. In addition, the “inhibition of ephrin-A5 binding to EphA4” value in assay [2] (at 200 μM) is given as ~ 25%. The “inhibition of ephrin binding to EphB4” value in [4] (at 100 μM) was “not detectably inhibited”. In addition, in assay [5], the “inhibition of ephrin binding to EphB6” value was “not detectably inhibited”. The “inhibition of ephrin binding to many Eph receptors” value in assay [6] was 10–30%. For the same molecule, in assay [7], the “EphA2 phosphorylation in HUVECs” value was “does not strongly inhibit”. Further, in [8], the “EphB4 phosphorylation in HUVECs” value is recorded as “does not strongly inhibit”. In addition, the capillary-like tube formation entry in [9] was “significantly inhibits”.
With “theaflavin-3,3′-digallate [theaflavin-3,3′-digallate]”, the “(% Inhib.) EphA4 KYL” value in assay [1] is 65%.
